Data taken from ChEMBL document CHEMBL1123217, “Molecular design toward biologically significant compounds based on platelet activating factor: a highly selective agonist as a potential antihypertensive agent” (1986).

Tests used:
Rattus norvegicus [1] = assay: Antihypertensive activity using C16-PAF in rat at a doses ranging from 1-10 nmol/kg iv; assay type: functional
In short: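 Male Wistar rats (350-430 g, 3-6 per group) under sodium pentobarbital anesthesia (60 mg/kg). Arterial pressure was recorded through a femoral artery catheter. Doses were given iv through a vena cava catheter once readings were stable. Pressure and heart rate were followed every 5 min for 40 min. Falls were expressed relative to C16-PAF given at 1-10 nmol/kg iv.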

Oryctolagus cuniculus = species: Oryctolagus cuniculus; assay: Relative activity against platelet aggregation in [14C]5-HT preloaded rabbit platelet for 2 mins; assay type: functional
In short: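 Rabbit platelets preloaded with [14C]serotonin were incubated with a range of analogue amounts for 2 min at 20 °C, and [14C]serotonin release was measured. Activity was expressed relative to the ED50 of C16-PAF.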

[2] = Ratio of antihypertension to platelet activation
Rattus norvegicus [3] = assay: Hypotensive activity in spontaneously hypertensive rat expressed as decrease in systolic BP at 0.1 mg/kg, po; assay type: functional
In short: (§1)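 Male SHR aged 18-20 weeks, fasted 24 h with free access to water, dosed orally. Systolic pressure was measured indirectly by tail cuff, with heart rate recorded at the same time. The fall in mmHg was read 3 h after dosing, with 4-5 animals per dose, reported as mean ±.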

Rattus norvegicus [4] = assay: Hypotensive activity in spontaneously hypertensive rat expressed as decrease in systolic BP at 1 mg/kg, po; assay type: functional; in short: as §1
Rattus norvegicus [5] = assay: Hypotensive activity in spontaneously hypertensive rat expressed as decrease in systolic BP at 0.3mg/kg, po; assay type: functional
In short: (§2)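 Male SHR (18-20 weeks old), food withdrawn 24 h beforehand with free access to water; compound given orally; systolic blood pressure in the tail artery read indirectly by tail-cuff, heart rate recorded simultaneously; decrease in systolic pressure (mmHg) taken 3 h after dosing; n = 4-5 animals per dose.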

Rattus norvegicus [6] = assay: Hypotensive activity in spontaneously hypertensive rat expressed as decrease in systolic BP at 25 mg/kg, po; assay type: functional; in short: as §2
Rattus norvegicus [7] = assay: Hypotensive activity in spontaneously hypertensive rat expressed as decrease in systolic BP at 3 mg/kg, po; assay type: functional; in short: as §2

Work on CCCCCCCCCCCCCCCCOCC(C)(COP(=O)([O-])OCC[N+](C)(C)C)OC(C)=O (stereo unspecified) yielded a Relative activity (Rattus norvegicus [1]) of 0.0001.
CCCCCCCCCCCCCCCCOCC(OC(C)=O)C(C)OP(=O)([O-])OCC[N+](C)(C)C (single isomer, unassigned) showed a Relative activity (Oryctolagus cuniculus) of 0.00055, a Relative activity (Rattus norvegicus [1]) of 0.001 and a Ratio [2] of 1.82.
Compound CCCCCCCCCCCCCCCCOC(C)C(COP(=O)([O-])OCC[N+](C)(C)C)OC(C)=O (single isomer, unassigned; enantiomer 2) has a Relative activity (Rattus norvegicus [1]) of 0.0002.
With CCCCCCCCCCCCCCCCOC(C)C(COP(=O)([O-])OCC[N+](C)(C)C)OC(C)=O (single isomer, unassigned; enantiomer 3) the Relative activity (Oryctolagus cuniculus) was 0.00056, the Relative activity (Rattus norvegicus [1]) was 0.0001 and the Ratio [2] was 0.18.
CCCCCCCCCCCCCCCCOCC(OC(C)=O)C(C)OP(=O)([O-])OCC[N+](C)(C)C (stereo in doubt) showed a Relative activity (Rattus norvegicus [1]) of 0.0002.
With CCCCCCCCCCCCCCCCOC(C)C(COP(=O)([O-])OCC[N+](C)(C)C)OC(C)=O (stereo in doubt; 2) the Relative activity (Oryctolagus cuniculus) was 0.0087, the Decrease (Rattus norvegicus [3]) was 35 mmHg and the Decrease (Rattus norvegicus [4]) was 69 mmHg. For the same compound, the Relative activity (Rattus norvegicus [1]) was 0.059 and the Ratio [2] was 6.78.
CCCCCCCCCCCCCCCCOC(C)C(COP(=O)([O-])OCC[N+](C)(C)C)OC(C)=O (stereo in doubt; 3) gave a Relative activity (Rattus norvegicus [1]) of 0.00033.
CCCCCCCCCCCCCCCCOCC(OC(C)=O)C(C)OP(=O)([O-])OCC[N+](C)(C)C (stereo in doubt; 5) showed a Relative activity (Rattus norvegicus [1]) of 0.002 and a Ratio [2] of 3.64.
CCCCCCCCCCCCCCCCOCC(OC(C)=O)C(C)OP(=O)([O-])OCC[N+](C)(C)C (stereo in doubt; 6) showed a Relative activity (Oryctolagus cuniculus) of 0.00089, a Relative activity (Rattus norvegicus [1]) of 0.0014 and a Ratio [2] of 1.57.
Work on CCCCCCCCCCCCCCCCOCC(COP(=O)([O-])OCC[N+](C)(C)C)OC(C)=O (stereo unspecified) [PLATELET ACTIVATING FACTOR] yielded a Relative activity (Oryctolagus cuniculus) of 1, a Decrease (Rattus norvegicus [5]) of 4 mmHg and a Decrease (Rattus norvegicus [6]) of 53 mmHg. For the same compound, the Decrease (Rattus norvegicus [7]) was 5 mmHg, the Relative activity (Rattus norvegicus [1]) was 1 and the Ratio [2] was 1.
